Drawing on ChEMBL document CHEMBL1124598, “Benzofuro[2,3-c]pyridin-6-ols: synthesis, affinity for opioid-receptor subtypes, and antinociceptive activity” (J Med Chem, 1989), this text covers ED50 for nine compounds.

The test system of this assay is Mus musculus. As to the kind of experiment: Analgesic activity 30 min after subcutaneous administration in mouse by using PQW test. The format is functional. As to conditions: sc, 0.5 h. In a few lines: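 Male CF-1 mice (18-23 g), ten per dose; compound given sc, then 30 min later phenylquinone 3.75 mg/kg in 5% aqueous ethanol ip. Mice observed 10 min in free-moving cages for abdominal stretching. ED50 determined with 95% confidence limits.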
By ED50 is commonly meant the midpoint of the dose-response relation. Read a low ED50 as an effect at a small dose. In the case of `CC[C@@]12CCN(CC3CCCC3)C[C@@H]1Oc1ccc(O)cc12`, the ED50 was 0.0521 µmol/kg.
The figure for `CCCN1CC[C@@]2(CC)c3cc(O)ccc3O[C@H]2C1` is 0.0051 µmol/kg.
Compound `CC[C@@]12CCN(C)C[C@@H]1Oc1ccc(O)cc12` returned an ED50 of 0.005 µmol/kg.
The same measure for `CC[C@@]12CCN(CC3CCC3)C[C@@H]1Oc1ccc(O)cc12`: 0.00145 µmol/kg; for `CC[C@@]12CCN(Cc3ccoc3)C[C@@H]1Oc1ccc(O)cc12`: 0.0512 µmol/kg; for `CC[C@@]12CCN(CC3CCCO3)C[C@@H]1Oc1ccc(O)cc12` (some centres undefined): 0.005 µmol/kg.
`CC[C@@]12CCN(Cc3ccco3)C[C@@H]1Oc1ccc(O)cc12` yielded an ED50 of 0.0908 µmol/kg.
In turn, `CC[C@@]12CCN(CC3CC3)C[C@@H]1Oc1ccc(O)cc12` returned a median effective dose (ED50) of 0.00119 µmol/kg.
The same measure for `CC[C@@]12CCN(CCc3ccccc3)C[C@@H]1Oc1ccc(O)cc12`: 0.00037 µmol/kg.
